From ChEMBL document CHEMBL1126988, “Quinolone antibacterials containing the new 7-[3-(1-aminoethyl)-1- pyrrolidinyl] side chain: the effects of the 1-aminoethyl moiety and its stereochemical configurations on potency and in vivo efficacy” (J Med Chem, 1993) come the findings set out here.

One may read the MIC as the least concentration at which growth counts as inhibited. In general, IC50 refers to the concentration that inhibits the measured activity by half.

Values after ≈ are worked out from the molar mass of the structure shown. Where only a bound is given, the exact number is not on record here.

For test [1], the system named is Escherichia coli. As to the kind of experiment: Antibacterial activity against Escherichia coli Vogel after subcutaneous administration in mouse. In kind it is functional. The settings on record: Escherichia coli, sc; read-out: PD50.
Test [2] deals with Staphylococcus aureus. As to the kind of experiment: Minimum inhibitory concentration was evaluated in vitro against Staphylococcus aureus H 228. Format: functional. In short, it runs like this: (§1)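 Standard microtitration broth assay against a panel of 10 Gram-positive and Gram-negative organisms. MIC read in µg/mL and averaged over multiple experiments.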
Test [3] can be described thus: Clonogenic cytotoxicity against hamster V-79 cells. In kind it is functional, Cricetulus griseus, V79. A digest of the protocol: (§2)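 Chinese hamster V-79 cells grown overnight, then drug-treated for 3 h at 37 °C. Medium is replaced with fresh medium and cells are incubated 5 days to allow colony formation. IC50 (µg/mL) is the concentration inhibiting colony formation by 50% relative to control.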

The test system of test [4] is Streptococcus pyogenes. As to the kind of experiment: Compounds were evaluated in vivo for antibacterial activity for mouse protection against Streptococcus pyogenes C 203 after oral administration. Format: functional. The settings on record: for ED50: C 203, po, read-out: PD50.
Another test concerns Enterobacter cloacae. Nature of the test: Minimum inhibitory concentration in vitro against Enterobacter cloacae MA 2646. In kind it is functional.
Test [5] concerns Staphylococcus aureus. As to the kind of experiment: Minimum inhibitory concentration was evaluated in vitro against Staphylococcus aureus UC 76. Format: functional. A digest of the protocol: as §1
Another test deals with Providencia rettgeri. As to the kind of experiment: Minimum inhibitory concentration was evaluated in vitro against Providencia rettgeri M1771. In kind it is functional. In short, it runs like this:
as §1

Test [6] deals with Streptococcus pyogenes. As to the kind of experiment: Antibacterial activity measured as mouse protection against Streptococcus pyogenes C 203 after subcutaneous administration. Format: functional. The note with it: for ED50: Streptococcus pyogenes, C 203, sc, read-out: PD50.
The target of another test is DNA gyrase (Escherichia coli, UniProt P0AES4+P0AES6). As to the kind of experiment: Inhibition against DNA gyrase. In kind it is protein-complex assay.
Another test deals with Pseudomonas aeruginosa. As to the kind of experiment: Minimum inhibitory concentration was evaluated in vitro against Pseudomonas aeruginosa UI-18. Format: functional. In short, it runs like this: as §1
For test [7], the species on record is Mus musculus. Nature of the test: Compound was evaluated for phototoxicity no-effect dose in mouse. Format: functional. A digest of the protocol:
(§3)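 Depilated female CD-1 mice, five per dose plus controls. Animals are dosed orally and then exposed daily to UV-A (320–400 nm) for 3 h, for up to 4 days or until a definite positive response. Redness or erythema relative to controls, read 24 h after irradiation, counts as positive. Reported as the highest dose with no effect (mg/kg).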

Test [8] concerns Escherichia coli. Nature of the test: Antibacterial activity against Escherichia coli Vogel after oral administration in mouse. The settings on record: Escherichia coli, po; read-out: PD50. In kind it is functional.
For another test, the system named is Enterococcus faecalis. Nature of the test: Minimum inhibitory concentration was evaluated in vitro against Enterococcus faecalis MGH-2. In kind it is functional. A digest of the protocol:
as §1

Test [9] concerns Streptococcus pneumoniae. Nature of the test: Antibacterial activity expressed as Minimum inhibitory concentration was evaluated in vitro against Streptococcus pneumoniae SV-1. Format: functional. A digest of the protocol:
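Standard microtitration broth MIC (μg/mL), averaged from multiple experiments; one of a 10-organism Gram-positive/Gram-negative panel.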

Test [10] concerns Streptococcus pyogenes. Nature of the test: Minimum inhibitory concentration was evaluated in vitro against Streptococcus pyogenes C 203. Format: functional. In short, it runs like this:
as §1

The subject of another test is Klebsiella pneumoniae. Nature of the test: Minimum inhibitory concentration was evaluated in vitro against Klebsiella pneumoniae MGH2. Format: functional. A digest of the protocol: as §1
Test [11] concerns Escherichia coli. As to the kind of experiment: Antibacterial activity in vitro against Escherichia coli Vogel. In kind it is functional. A digest of the protocol:
as §1

For test [12], the species on record is Mus musculus. As to the kind of experiment: Compounds were evaluated for phototoxicity no-effect dose in mouse. In kind it is functional. A digest of the protocol: as §3
Test [13] can be described thus: Compound was evaluated for clonogenic cytotoxicity against hamster V-79 cells; 50% Inhibition. In kind it is functional, cell-based. The note with it: Cricetulus griseus, V79. In short, it runs like this:
as §2

Test [14] concerns Streptococcus pneumoniae. As to the kind of experiment: Minimum inhibitory concentration was evaluated in vitro against Streptococcus pneumoniae SV-1. In kind it is functional. A digest of the protocol:
as §1

The species named for test [15] is Mus musculus. Nature of the test: Compounds were evaluated for phototoxicity in mouse and phototoxicity no-effect dose was reported. Format: functional. A digest of the protocol:
as §3

The target of test [16] is DNA gyrase (Escherichia coli) (UniProt P0AES6+P0AES4). As to the kind of experiment: Initial inhibition as minimal concentration to induce cleavage of DNA gyrase complex. In kind it is protein-complex assay. In short, it runs like this: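 DNA gyrase isolated and purified from E. coli H560. Uses the initial cleavage method with relaxed Col E1 plasmid DNA as substrate. Read-out is the lowest drug concentration (µg/mL) giving detectable cleavage, seen by agarose gel electrophoresis with ethidium bromide staining. Averaged over multiple experiments, accurate to ±50%.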

The test system of test [17] is Streptococcus pyogenes. As to the kind of experiment: Antibacterial activity expressed as Minimum inhibitory concentration was evaluated in vitro against Streptococcus pyogenes C 203. In kind it is functional. In short, it runs like this: as §1
In test [18] the test system is Streptococcus pyogenes. Nature of the test: Compounds were evaluated in vivo for antibacterial activity for mouse protection against Streptococcus pyogenes C 203 after subcutaneous administration. The note with it: C 203, sc, read-out: PD50. In kind it is functional.
Setting [19] is: Staphylococcus aureus, read-out: MIC.
[20] abbreviates: Enterobacter cloacae, read-out: MIC.
[21] abbreviates: Providencia rettgeri, read-out: MIC.
Where [22] appears, read: Pseudomonas aeruginosa, read-out: MIC.
Setting [23] is: Enterococcus faecalis, read-out: MIC.
Where [24] appears, read: Streptococcus pyogenes, read-out: MIC.
[25] abbreviates: Klebsiella pneumoniae, read-out: MIC.
[26] abbreviates: Escherichia coli, read-out: MIC.
[27] abbreviates: Streptococcus pneumoniae, read-out: MIC.

In the case of `NC1CCN(c2nc3c(cc2F)c(=O)c(C(=O)O)cn3C2CC2)C1` (stereo not given), the ED50 with Escherichia coli [1] worked out at 0.6 mg/kg; in the test on Streptococcus pyogenes [4] (Streptococcus pyogenes) it was 32 mg/kg; with Streptococcus pyogenes [6], 14 mg/kg; in the test with Escherichia coli [8], 2 mg/kg. Besides, the minimum inhibitory concentration (MIC) was found to be 0.2 µg/mL (≈ 0.602 µM) with Staphylococcus aureus [2] (setting [19]); 0.025 µg/mL (≈ 0.0752 µM) with Enterobacter cloacae (setting [20]); 0.013 µg/mL (≈ 0.0391 µM) in the test on Staphylococcus aureus [5] (setting [19]); 0.05 µg/mL (≈ 0.15 µM) with Providencia rettgeri (setting [21]); 0.1 µg/mL (≈ 0.301 µM) in the test on Pseudomonas aeruginosa (setting [22]); 0.2 µg/mL (≈ 0.602 µM) with Enterococcus faecalis (setting [23]). The minimum inhibitory concentration (MIC) in the test on Streptococcus pneumoniae [9] came out at 0.2 µg/mL (≈ 0.602 µM); with Streptococcus pyogenes [10] (setting [24]), 0.2 µg/mL (≈ 0.602 µM); in the test with Klebsiella pneumoniae (setting [25]), 0.025 µg/mL (≈ 0.0752 µM); in the test with Escherichia coli [11] (setting [26]) it was 0.013 µg/mL (≈ 0.0391 µM). The Cytotoxicity in test [3] turned out to be 98 µg/mL. In addition, on DNA gyrase, the IC50 is 2260 nM. The Dose in the test filed under Mus musculus [7] was over 100 mg/kg.

With `CN[C@H](C)[C@@H]1CCN(c2nc3c(cc2F)c(=O)c(C(=O)O)cn3C2CC2)C1`, the ED50 stood at 1 mg/kg in the test on Escherichia coli [1] and 5 mg/kg with Escherichia coli [8]. Also, the MIC was found to be 0.1 µg/mL (≈ 0.267 µM) with Staphylococcus aureus [2] (setting [19]); 0.025 µg/mL (≈ 0.0668 µM) in the test with Streptococcus pneumoniae [14] (setting [27]); 0.1 µg/mL (≈ 0.267 µM) with Enterobacter cloacae (setting [20]); 0.05 µg/mL (≈ 0.134 µM) with Staphylococcus aureus [5] (setting [19]); 0.4 µg/mL (≈ 1.07 µM) in the test on Providencia rettgeri (setting [21]); 1.6 µg/mL (≈ 4.27 µM) in the test on Pseudomonas aeruginosa (setting [22]). In addition, the minimal inhibitory concentration (MIC) in the test on Enterococcus faecalis (setting [23]) is 0.1 µg/mL (≈ 0.267 µM); with Streptococcus pyogenes [10] (setting [24]) it was 0.05 µg/mL (≈ 0.134 µM); with Klebsiella pneumoniae (setting [25]), 0.2 µg/mL (≈ 0.534 µM); in the test on Escherichia coli [11] (setting [26]), 0.1 µg/mL (≈ 0.267 µM). In the test filed under Mus musculus [12], the Dose was found to be 30 mg/kg. The IC50 in [13] turned out to be 88 µg/mL (≈ 235 µM).

As for `CN[C@H](C)[C@H]1CCN(c2cc3c(cc2F)c(=O)c(C(=O)O)cn3C2CC2)C1` (mixture of isomers), the ED50 amounted to 1 mg/kg with Escherichia coli [1] and 7 mg/kg with Escherichia coli [8]. In addition, the MIC is 0.2 µg/mL in the test on Staphylococcus aureus [2]; 0.05 µg/mL against Streptococcus pneumoniae [14]; 0.2 µg/mL in the test on Enterobacter cloacae; 0.05 µg/mL against Staphylococcus aureus [5]; 0.8 µg/mL against Providencia rettgeri; 1.6 µg/mL in the test with Pseudomonas aeruginosa. Also, the minimum inhibitory concentration (MIC) in the test with Enterococcus faecalis was 0.1 µg/mL; with Streptococcus pyogenes [10], 0.05 µg/mL; in the test on Klebsiella pneumoniae, 0.4 µg/mL; against Escherichia coli [11], 0.2 µg/mL. Moreover, the Cytotoxicity in [3] stood at 180 µg/mL. In addition, the Phototoxicity in the test listed under Mus musculus [15] was 100 mg/kg. Besides, the PD50 turned out to be 7 mg/kg in the test with Streptococcus pyogenes [4] and 1 mg/kg in the test with Streptococcus pyogenes [6].

In test [16], `CN[C@H](C)[C@H]1CCN(c2c(F)cc3c(=O)c(C(=O)O)cn(C4CC4)c3c2OC)C1` (racemic) returned an Initial inhibition of under 0.5 µg/mL. In addition, the results for the ED50 with Escherichia coli [1], with Streptococcus pyogenes [6] and in the test on Escherichia coli [8] were 1 mg/kg, 0.1 mg/kg and 5 mg/kg, respectively. For the same molecule, the MIC in the test with Streptococcus pyogenes [17] is 3 ng/mL (≈ 0.00744 µM); in the test with Staphylococcus aureus [2] (setting [19]), 0.013 µg/mL (≈ 0.0322 µM); in the test on Streptococcus pneumoniae [14] (setting [27]) it was 0.003 µg/mL (≈ 0.00744 µM); in the test on Enterobacter cloacae (setting [20]) it was 0.05 µg/mL (≈ 0.124 µM); with Staphylococcus aureus [5] (setting [19]) it was 0.003 µg/mL (≈ 0.00744 µM); in the test with Providencia rettgeri (setting [21]), 0.2 µg/mL (≈ 0.496 µM). Also, the minimum inhibitory concentration (MIC) worked out at 0.8 µg/mL (≈ 1.98 µM) in the test with Pseudomonas aeruginosa (setting [22]), 0.025 µg/mL (≈ 0.062 µM) in the test on Enterococcus faecalis (setting [23]), 0.1 µg/mL (≈ 0.248 µM) in the test with Klebsiella pneumoniae (setting [25]) and 0.05 µg/mL (≈ 0.124 µM) with Escherichia coli [11] (setting [26]). Also, in test [3], the Cytotoxicity turned out to be 33 µg/mL. The Dose in the test filed under Mus musculus [12] is over 100 mg/kg.

As for `CCN[C@@H](C)[C@H]1CCN(c2nc3c(cc2F)c(=O)c(C(=O)O)cn3C2CC2)C1`, the MIC in the test with Staphylococcus aureus [2] (setting [19]) was determined as 0.8 µg/mL (≈ 2.06 µM); with Enterobacter cloacae (setting [20]), 0.8 µg/mL (≈ 2.06 µM); with Staphylococcus aureus [5] (setting [19]), 0.4 µg/mL (≈ 1.03 µM); with Providencia rettgeri (setting [21]) it was 3.1 µg/mL (≈ 7.98 µM); in the test on Pseudomonas aeruginosa (setting [22]), 6.3 µg/mL (≈ 16.2 µM); in the test on Enterococcus faecalis (setting [23]), 0.8 µg/mL (≈ 2.06 µM). The MIC in the test with Streptococcus pneumoniae [9] is 0.2 µg/mL (≈ 0.515 µM); in the test with Streptococcus pyogenes [10] (setting [24]), 0.4 µg/mL (≈ 1.03 µM); in the test with Klebsiella pneumoniae (setting [25]), 0.8 µg/mL (≈ 2.06 µM); in the test with Escherichia coli [11] (setting [26]), 0.4 µg/mL (≈ 1.03 µM). Moreover, the ED50 in the test on Streptococcus pyogenes [4] and in the test on Streptococcus pyogenes [18] was 12 mg/kg throughout.
